Test results as given in ChEMBL document CHEMBL1127677, “The novel Ins(1,4,5)P3 analogue 3-amino-3-deoxy-Ins(1,4,5)P3: a pH-dependent Ins(1,4,5)P3 receptor partial agonist in SH-SY5Y neuroblastoma cells” (J Med Chem, 1994).

What was measured:
[1] = Calcium mobilization in saponin permeabilised SH-SY5Y neuroblastoma cells at a pH of 6.8; format: functional, cell-based; conditions: Homo sapiens
Outline: (§1)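 SH-SY5Y cells were preloaded with 45Ca2+ and permeabilized with saponin. Release from Ins(1,4,5)P3-sensitive stores was measured in cytosolic-like buffer at pH 6.8, 7.2 or 7.6, at 20–22 °C. Release was normalized to 100% using 30 μM Ins(1,4,5)P3 as an internal standard in each experiment. EC50 from curve fitting, mean ± sem, n = 4.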

[2] = Calcium mobilization in saponin permeabilised SH-SY5Y neuroblastoma cells at a pH of 7.2; format: functional, cell-based; conditions: Homo sapiens; outline: as §1
[3] = target: T1, Type 1 InsP3 receptor isoform S2 (Sus scrofa, UniProt P79248); assay: Binding affinity against IP3 receptor in pig cerebellar membranes at a pH of 7.6 using [3H]Ins(1,4,5)P3 as the radioligand.; format: cell membranes, Cerebellum, Membrane
T1 sequence (P79248 whole entry, canonical isoform): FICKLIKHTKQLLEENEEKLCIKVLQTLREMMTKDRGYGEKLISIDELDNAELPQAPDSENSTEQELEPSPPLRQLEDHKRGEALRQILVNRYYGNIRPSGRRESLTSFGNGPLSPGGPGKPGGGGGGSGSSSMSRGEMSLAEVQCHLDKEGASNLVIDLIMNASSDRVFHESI
Outline: (§2)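 [3H]Ins(1,4,5)P3 displacement using pig cerebellar P2 membranes, assayed at pH 7.6. Buffer: 25 mM Tris/maleate, 5 mM NaHCO3, 1 mM EDTA, 0.25 mM DTT. Increasing ligand concentrations were incubated with 1.5 nM radioligand and about 50 μg membrane protein for 30 min at 4 °C. Bound ligand was separated by centrifugation. Nonspecific binding was taken with 10 μM Ins(1,4,5)P3. IC50 from curve fitting, mean ± sem, n = 3.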

[4] = Calcium mobilization in saponin permeabilised SH-SY5Y neuroblastoma cells at a pH of 7.6; format: functional, cell-based; conditions: Homo sapiens; outline: as §1
[5] = target: T1, Type 1 InsP3 receptor isoform S2; assay: Binding affinity against IP3 receptor in pig cerebellar membranes at a pH of 6.8 using [3H]Ins(1,4,5)P3 as the radioligand.; format: cell membranes, Cerebellum, Membrane
Outline: as §2, with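 “pH 6.8.” for “pH 7.6.”, “about 70” for “about 50”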

Compound	EC50 [1] [nM]	EC50 [2] [nM]	IC50 [3] [nM]	EC50 [4] [nM]	IC50 [5] [nM]
OC1C(OP(O)(O)=S)C(O)C(OP(O)(O)=S)C(OP(O)(O)=S)C1OP(O)(O)=S (stereo unspecified)	5320				
NC1C(O)C(OP(=O)(O)O)C(O)C(OP(=O)(O)O)C1OP(=O)(O)O (stereo unspecified)	3680	1070	5650	1490	9110
OC1C(O)C(OP(O)(O)=S)C(OP(O)(O)=S)C(O)C1OP(O)(O)=S (stereo unspecified)	255	52	61	107	78
